ChEMBL document CHEMBL3868583, “6-Aryl substituted 4-(4-cyanomethyl) phenylamino quinazolines as a new class of isoform-selective PI3K-alpha inhibitors” (Eur J Med Chem, 2016)
Converted amounts (≈) assume the structure as drawn. Blank lines part the entries; values can stand above or below the molecule they belong to.

Experiments:
[1] = Cytotoxicity against human A375 cells assessed as cell growth inhibition after 48 hrs by MTT assay; assay type: functional; conditions: A-375, 48 h
How it was run: (§1)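 MTT assay: 3 × 10^3 cells/well seeded, compounds added after 24 h at final […], 48 h exposure. MTT (2.5 mg/mL in PBS) added, formazan dissolved in DMSO, absorbance 570 nm. Viability as % of untreated; three independent experiments, mean ± SD.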

[2] = Cytotoxicity against human HL60 cells assessed as cell growth inhibition after 48 hrs by MTT assay; assay type: functional; conditions: HL-60, 48 h; how it was run: as §1
Homo sapiens [3] = species: Homo sapiens; experiment: Selectivity ratio of IC50 for PI3Kbeta (unknown origin) to IC50 for PI3Kalpha (unknown origin)
Homo sapiens [4] = species: Homo sapiens; experiment: Selectivity ratio of IC50 for PI3Kdelta (unknown origin) to IC50 for PI3Kalpha (unknown origin)
[5] = Cytotoxicity against human MCF7 cells assessed as cell growth inhibition after 48 hrs by MTT assay; assay type: functional; conditions: MCF7, 48 h; how it was run: as §1
[6] = biological target: Phosphatidylinositol 4,5-bisphosphate 3-kinase catalytic subunit alpha isoform (Homo sapiens, UniProt P42336); experiment: Inhibition of PI3Kalpha (unknown origin) using diC8 PIP2 as substrate at 0.5 uM after 80 mins by ADP-glo assay
[7] = Cytotoxicity against human PC3 cells assessed as cell growth inhibition after 48 hrs by MTT assay; assay type: functional; conditions: PC-3, 48 h; how it was run: as §1
[8] = Cytotoxicity against human PANC1 cells assessed as cell growth inhibition after 48 hrs by MTT assay; assay type: functional; conditions: PANC-1, 48 h; how it was run: as §1
Homo sapiens [9] = species: Homo sapiens; experiment: Selectivity ratio of IC50 for PI3Kgamma (unknown origin) to IC50 for PI3Kalpha (unknown origin)
[10] = Thermodynamic equilibrium solubility of compound in water up to 300 ug after 4 hrs by UV absorbance method; assay type: physicochemical; conditions: read-out: Therm_solubility
How it was run: (§2)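 Methanol stock evaporated in wells to give 1–300 µg solid; 200 µl medium (water, PBS, SGF or SIF) added, shaken 300 rpm 4 h at 25 ± 1 °C, equilibrated overnight, centrifuged; supernatant UV absorbance at λmax; saturation point from concentration–absorbance curve; triplicate.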

[11] = Thermodynamic equilibrium solubility of compound in PBS up to 300 ug after 4 hrs by UV absorbance method; assay type: physicochemical; conditions: read-out: Therm_solubility; how it was run: as §2
[12] = Thermodynamic equilibrium solubility of compound in simulated intestinal fluid up to 300 ug after 4 hrs by UV absorbance method; assay type: ADME; conditions: read-out: Therm_solubility; how it was run: as §2
[13] = Thermodynamic equilibrium solubility of compound in simulated gastric fluid up to 300 ug after 4 hrs by UV absorbance method; assay type: ADME; conditions: read-out: Therm_solubility; how it was run: as §2

Phosphatidylinositol 4,5-bisphosphate 3-kinase catalytic subunit alpha isoform, sequence (P42336 whole entry, canonical isoform): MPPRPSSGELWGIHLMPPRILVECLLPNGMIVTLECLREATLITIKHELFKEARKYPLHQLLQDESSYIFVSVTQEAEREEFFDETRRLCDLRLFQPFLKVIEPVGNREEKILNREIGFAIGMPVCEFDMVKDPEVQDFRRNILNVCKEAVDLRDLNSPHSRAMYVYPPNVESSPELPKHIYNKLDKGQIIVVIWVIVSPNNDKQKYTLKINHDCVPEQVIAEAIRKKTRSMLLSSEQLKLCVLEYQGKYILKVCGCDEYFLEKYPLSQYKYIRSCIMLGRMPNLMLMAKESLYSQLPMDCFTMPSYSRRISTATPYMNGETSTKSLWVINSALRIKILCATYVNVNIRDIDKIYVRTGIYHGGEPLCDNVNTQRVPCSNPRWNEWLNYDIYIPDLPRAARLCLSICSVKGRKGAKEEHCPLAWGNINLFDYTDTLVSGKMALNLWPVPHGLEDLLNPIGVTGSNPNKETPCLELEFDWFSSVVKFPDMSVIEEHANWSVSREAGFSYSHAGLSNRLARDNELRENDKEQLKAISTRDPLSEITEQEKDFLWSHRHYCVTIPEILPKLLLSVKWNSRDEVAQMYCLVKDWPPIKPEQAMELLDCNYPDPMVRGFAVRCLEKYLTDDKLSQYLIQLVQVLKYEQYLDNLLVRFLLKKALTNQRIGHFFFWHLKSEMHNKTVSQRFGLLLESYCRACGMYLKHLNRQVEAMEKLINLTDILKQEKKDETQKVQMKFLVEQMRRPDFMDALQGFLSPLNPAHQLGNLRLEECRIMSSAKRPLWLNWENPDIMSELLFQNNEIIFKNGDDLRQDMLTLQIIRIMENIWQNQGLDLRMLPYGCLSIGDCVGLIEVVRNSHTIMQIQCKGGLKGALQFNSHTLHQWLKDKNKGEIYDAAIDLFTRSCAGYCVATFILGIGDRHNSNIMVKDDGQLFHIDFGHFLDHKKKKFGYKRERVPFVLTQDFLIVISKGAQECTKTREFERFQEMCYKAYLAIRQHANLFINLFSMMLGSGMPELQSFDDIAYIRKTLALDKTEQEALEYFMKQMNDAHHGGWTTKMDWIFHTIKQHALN

SMILES: N#CCc1ccc(Nc2ncnc3ccc(-c4cccc5c4sc4ccccc45)cc23)cc1
GI50 [1]: 34 µM
GI50 [2]: 31 µM
GI50 [5]: 34 µM
GI50 [7]: 18 µM
GI50 [8]: 33 µM

SMILES: CCOc1ccc(-c2ccc(-c3ccc4ncnc(Nc5ccc(CC#N)cc5)c4c3)cc2)cc1
GI50 [1]: 30 µM
GI50 [2]: 16 µM
GI50 [5]: 26 µM
GI50 [7]: 17 µM
GI50 [8]: 33 µM

SMILES: Cc1ccccc1-c1ccc2ncnc(Nc3ccc(CC#N)cc3)c2c1
GI50 [1]: 32 µM
GI50 [2]: 36 µM
GI50 [5]: > 100 µM
inhibition [6]: 4.1%
GI50 [7]: 38 µM
GI50 [8]: 68 µM

SMILES: N#CCc1ccc(Nc2ncnc3ccc(-c4ccccc4C=O)cc23)cc1
GI50 [1]: 39 µM
GI50 [2]: 42 µM
GI50 [5]: 91 µM
inhibition [6]: 1.3%
GI50 [7]: 21 µM
GI50 [8]: 90 µM

SMILES: N#CCc1ccc(Nc2ncnc3ccc(-c4cccc5c4oc4ccccc45)cc23)cc1
GI50 [1]: 36 µM
GI50 [2]: 12 µM
GI50 [5]: 27 µM
inhibition [6]: 1.5%
GI50 [7]: 16 µM
GI50 [8]: 31 µM

SMILES: N#CCc1ccc(Nc2ncnc3ccc(-c4ccc(-c5ccccc5)cc4)cc23)cc1
GI50 [1]: 13 µM
GI50 [2]: 16 µM
GI50 [5]: 29 µM
GI50 [7]: 10 µM
GI50 [8]: 30 µM

SMILES: N#CCc1ccc(Nc2ncnc3ccc(-c4cnc5ccccc5c4)cc23)cc1
GI50 [1]: 89 µM
GI50 [2]: 44 µM
GI50 [5]: 32 µM
GI50 [7]: 23 µM
GI50 [8]: 90 µM

SMILES: N#CCc1ccc(Nc2ncnc3ccc(-c4cc5ccccc5s4)cc23)cc1
GI50 [1]: 14 µM
GI50 [2]: 14 µM
GI50 [5]: 8 µM
inhibition [6]: 2.7%
GI50 [7]: 13 µM
GI50 [8]: 24 µM

SMILES: N#CCc1ccc(Nc2ncnc3ccc(-c4ccc5c(c4)OCCO5)cc23)cc1
GI50 [1]: 27 µM
GI50 [2]: 21 µM
Ratio IC50 (Homo sapiens [3]): > 29.2
Ratio IC50 (Homo sapiens [4]): > 29.2
GI50 [5]: 34 µM
inhibition [6]: 33%
GI50 [7]: 34 µM
GI50 [8]: 32 µM
Ratio IC50 (Homo sapiens [9]): 4

SMILES: N#CCc1ccc(Nc2ncnc3ccc(-c4cc5ccccc5o4)cc23)cc1
GI50 [1]: 10 µM
GI50 [2]: 17 µM
GI50 [5]: 9 µM
inhibition [6]: 29.8%
GI50 [7]: 8 µM
GI50 [8]: 28 µM

SMILES: CC(=O)Nc1cccc(-c2ccc3ncnc(Nc4ccc(CC#N)cc4)c3c2)c1
GI50 [1]: 24 µM
GI50 [2]: 32 µM
GI50 [5]: 23 µM
inhibition [6]: 16.4%
GI50 [7]: 27 µM
GI50 [8]: 40 µM

More lines, main results first:

Ratio IC50 (Homo sapiens [3]): > 31.1
Ratio IC50 (Homo sapiens [4]): > 31.1
inhibition [6]: 48.6%
Ratio IC50 (Homo sapiens [9]): 0.6
SMILES: N#CCc1ccc(Nc2ncnc3ccc(-c4ccc5c(c4)OCO5)cc23)cc1
GI50 [1]: 24 µM
GI50 [2]: 27 µM
GI50 [5]: 34 µM
GI50 [7]: 7 µM
GI50 [8]: 33 µM

inhibition [6]: 8.2%
SMILES: N#CCc1ccc(Nc2ncnc3ccc(-c4ccc5ccccc5c4)cc23)cc1
GI50 [1]: 31 µM
GI50 [2]: 25 µM
GI50 [5]: 16 µM
GI50 [7]: 22 µM
GI50 [8]: 48 µM

inhibition [6]: 11%
SMILES: N#CCc1ccc(Nc2ncnc3ccc(-c4ccc(OCc5ccc(F)cc5)cc4)cc23)cc1
GI50 [1]: 16 µM
GI50 [2]: 14 µM
GI50 [5]: 12 µM
GI50 [7]: 13 µM
GI50 [8]: 13 µM

Ratio IC50 (Homo sapiens [3]): > 37
Ratio IC50 (Homo sapiens [4]): > 37
inhibition [6]: 44%
Ratio IC50 (Homo sapiens [9]): 0.5
SMILES: CC(=O)c1ccc(-c2ccc3ncnc(Nc4ccc(CC#N)cc4)c3c2)cc1
GI50 [1]: 32 µM
GI50 [2]: 28 µM
GI50 [5]: 45 µM
GI50 [7]: 24 µM
GI50 [8]: 13 µM

Ratio IC50 (Homo sapiens [3]): > 14.2
Ratio IC50 (Homo sapiens [4]): > 14.2
inhibition [6]: 45.6%
Ratio IC50 (Homo sapiens [9]): 0.5
SMILES: N#CCc1ccc(Nc2ncnc3ccc(-c4ccncc4)cc23)cc1
GI50 [1]: 35 µM
GI50 [2]: 32 µM
GI50 [5]: 32 µM
GI50 [7]: 76 µM
GI50 [8]: 39 µM

solubility thermodynamic at 4 h [10]: 5 µg/mL (≈ 14.2 µM)
solubility thermodynamic at 4 h [11]: 5 µg/mL (≈ 14.2 µM)
solubility thermodynamic at 4 h [12]: 5 µg/mL (≈ 14.2 µM)
Ratio IC50 (Homo sapiens [3]): 5.8
Ratio IC50 (Homo sapiens [4]): 2.3
inhibition [6]: 69.9%
solubility thermodynamic at 4 h [13]: 125 µg/mL (≈ 355 µM)
Ratio IC50 (Homo sapiens [9]): 16
SMILES: N#CCc1ccc(Nc2ncnc3ccc(-c4cccc(O)c4)cc23)cc1
GI50 [1]: 28 µM
GI50 [2]: 24 µM
GI50 [5]: 15 µM
GI50 [7]: 37 µM
GI50 [8]: 36 µM

inhibition [6]: 20.3%
SMILES: N#CCc1ccc(Nc2ncnc3ccc(-c4ccc(-c5ccccc5)cc4F)cc23)cc1
GI50 [1]: 32 µM
GI50 [2]: 16 µM
GI50 [5]: 13 µM
GI50 [7]: 14 µM
GI50 [8]: 33 µM

Ratio IC50 (Homo sapiens [3]): > 22.2
Ratio IC50 (Homo sapiens [4]): > 22.2
inhibition [6]: 38.1%
Ratio IC50 (Homo sapiens [9]): 1.9
SMILES: N#CCc1ccc(Nc2ncnc3ccc(-c4cccc([N+](=O)[O-])c4)cc23)cc1
GI50 [1]: 23 µM
GI50 [2]: 15 µM
GI50 [5]: 12 µM
GI50 [7]: 29 µM
GI50 [8]: 7 µM

Ratio IC50 (Homo sapiens [3]): 1
Ratio IC50 (Homo sapiens [4]): 1
inhibition [6]: 36.4%
SMILES: C=Cc1ccc(-c2ccc3ncnc(Nc4ccc(CC#N)cc4)c3c2)cc1
GI50 [1]: 27 µM
GI50 [2]: 16 µM
GI50 [5]: 11 µM
GI50 [7]: 34 µM
GI50 [8]: 32 µM

inhibition [6]: 17%
SMILES: N#CCc1ccc(Nc2ncnc3ccc(-c4ccc(F)cc4F)cc23)cc1
GI50 [1]: 9 µM
GI50 [2]: 7 µM
GI50 [5]: 10 µM
GI50 [7]: 28 µM
GI50 [8]: 21 µM
